Assays:
[1] = Phase I safety and tolerability: DLTs, MTD, adverse events; type: in vivo, human
[2] = tested on: tumor glucose uptake (FDG-PET); assay: FDG-PET tumor uptake; type: in vivo, human
In short: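 Patients with advanced solid tumours received oral test compound once daily. FDG-PET/CT scans were taken at baseline and 1-4 h after dosing on days 22 and 55. Scans were centrally assessed by EORTC criteria, with SUVmax change as the measure. PIK3CA hotspot mutations in archival FFPE tumour DNA were typed by DxS allele-specific PCR, qRT-PCR or Sanger sequencing.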

mTOR kinase = details: read-out: inhibition constant (Ki) mTOR kinase; cited from earlier work
[3] = All patients in study (n=120), G3
[4] = All patients in study (n=120), ≤G2
[5] = All patients in study (n=120), ≥G4

Compound: Cc1c(CN2CCN(C(=O)[C@H](C)O)CC2)sc2c(N3CCOCC3)nc(-c3cnc(N)nc3)nc12 [apitolisib]
- Pneumonitis, treatment related AE, n (%) ([1]; 40mg 28/28d (n=51), ≤G2): 1 (2%)
- Pruritus, treatment related AE, n (%) ([1]; 40mg 28/28d (n=51), ≤G2): 13 (25%)
- Rash (maculopapular, pruritic, macular, erythematous, generalized), treatment related AE, n (%) ([1]; 40mg 28/28d (n=51), ≤G2): 20 (39%)
- Vomiting, treatment related AE, n (%) ([1]; 40mg 28/28d (n=51), ≤G2): 10 (20%)
- Decreased appetite, treatment related AE, n (%) ([1]; 40mg 28/28d (n=51), ≥G4): 0
- Diarrhea, treatment related AE, n (%) ([1]; 40mg 28/28d (n=51), ≥G4): 0
- Dry skin, treatment related AE, n (%) ([1]; 40mg 28/28d (n=51), ≥G4): 0
- Fatigue, treatment related AE, n (%) ([1]; 40mg 28/28d (n=51), ≥G4): 0
- Hyperglycemia, treatment related AE, n (%) ([1]; 40mg 28/28d (n=51), ≥G4): 0
- Liver dysfunction (abnormal LFTs), treatment related AE, n (%) ([1]; 40mg 28/28d (n=51), ≥G4): 0
- Mucosal inflammation, treatment related AE, n (%) ([1]; 40mg 28/28d (n=51), ≥G4): 0
- Nausea, treatment related AE, n (%) ([1]; 40mg 28/28d (n=51), ≥G4): 0
- Patients with any AE related to apitolisib, n (%) ([1]; 40mg 28/28d (n=51), ≥G4): 5 (10%)
- Pneumonitis, treatment related AE, n (%) ([1]; 40mg 28/28d (n=51), ≥G4): 2 (4%)
- Pruritus, treatment related AE, n (%) ([1]; 40mg 28/28d (n=51), ≥G4): 0
- Rash (maculopapular, pruritic, macular, erythematous, generalized), treatment related AE, n (%) ([1]; 40mg 28/28d (n=51), ≥G4): 0
- Vomiting, treatment related AE, n (%) ([1]; 40mg 28/28d (n=51), ≥G4): 0
- DLTs, Description ([1]; 70 mg 21/28 d, stage 1): G3 maculopapular rash and G3 fasting hyperglycemia
- treatment related deaths on study ([1]; 1 at 50 mg QD 21/28, 3 at 40 mg QD 28/28): 4
- patients requiring treatment discontinuation for rash ([1]; 4 patients in stage 2 (2 at 40 mg and 2 at 30 mg QD)): 5.1%
- DLTs, Description ([1]; All doses, stage 1): Hyperglycemia (n=2) Rash
- Decreased appetite, treatment related AE, n (%) [1, 3]: 0
- Diarrhea, treatment related AE, n (%) [1, 3]: 11 (9%)
- Dry skin, treatment related AE, n (%) [1, 3]: 1 (1%)
- Fatigue, treatment related AE, n (%) [1, 3]: 7 (6%)
- Hyperglycemia, treatment related AE, n (%) [1, 3]: 18 (15%)
- Liver dysfunction (abnormal LFTs), treatment related AE, n (%) [1, 3]: 9 (8%)
- Mucosal inflammation, treatment related AE, n (%) [1, 3]: 4 (3%)
- Nausea, treatment related AE, n (%) [1, 3]: 2 (2%)
- Patients with any AE related to apitolisib, n (%) [1, 3]: 51 (42%)
- Pneumonitis, treatment related AE, n (%) [1, 3]: 4 (3%)
- Pruritus, treatment related AE, n (%) [1, 3]: 1 (1%)
- Rash (maculopapular, pruritic, macular, erythematous, generalized), treatment related AE, n (%) [1, 3]: 14 (12%)
- Vomiting, treatment related AE, n (%) [1, 3]: 1 (1%)
- Decreased appetite, treatment related AE, n (%) [1, 4]: 42 (35%)
- Diarrhea, treatment related AE, n (%) [1, 4]: 60 (50%)
- Dry skin, treatment related AE, n (%) [1, 4]: 16 (13%)
- Fatigue, treatment related AE, n (%) [1, 4]: 73 (61%)
- Hyperglycemia, treatment related AE, n (%) [1, 4]: 9 (8%)
- Liver dysfunction (abnormal LFTs), treatment related AE, n (%) [1, 4]: 4 (3%)
- Mucosal inflammation, treatment related AE, n (%) [1, 4]: 27 (23%)
- Nausea, treatment related AE, n (%) [1, 4]: 48 (40%)
- Patients with any AE related to apitolisib, n (%) [1, 4]: 60 (50%)
- Pneumonitis, treatment related AE, n (%) [1, 4]: 8 (7%)
- Pruritus, treatment related AE, n (%) [1, 4]: 22 (18%)
- Rash (maculopapular, pruritic, macular, erythematous, generalized), treatment related AE, n (%) [1, 4]: 47 (39%)
- Vomiting, treatment related AE, n (%) [1, 4]: 24 (20%)
- Decreased appetite, treatment related AE, n (%) [1, 5]: 0
- Diarrhea, treatment related AE, n (%) [1, 5]: 0
- Dry skin, treatment related AE, n (%) [1, 5]: 0
- Fatigue, treatment related AE, n (%) [1, 5]: 0
- Hyperglycemia, treatment related AE, n (%) [1, 5]: 2 (2%)
- Liver dysfunction (abnormal LFTs), treatment related AE, n (%) [1, 5]: 0
- Mucosal inflammation, treatment related AE, n (%) [1, 5]: 0
- Nausea, treatment related AE, n (%) [1, 5]: 0
- Patients with any AE related to apitolisib, n (%) [1, 5]: 8 (7%)
- Pneumonitis, treatment related AE, n (%) [1, 5]: 2 (2%)
- Pruritus, treatment related AE, n (%) [1, 5]: 0
- Rash (maculopapular, pruritic, macular, erythematous, generalized), treatment related AE, n (%) [1, 5]: 0
- Vomiting, treatment related AE, n (%) [1, 5]: 0
- maximum tolerated dose (MTD) ([1]; QD, 21/28-day schedule, DLT <33.3%): 50 mg
- recommended phase 2 dose (RP2D) ([1]; QD, 28/28-day schedule, except MPM patients): 40 mg
- recommended dose for MPM ([1]; QD, 28/28 schedule, malignant pleural mesothelioma patients): 30 mg
- maximum administered dose (MAD) ([1]; QD, continuous 28/28 schedule): 50 mg
- diarrhea, treatment related ≥G3 ([1]; RP2D 40 mg QD): 10%
- fatigue, treatment related ≥G3 ([1]; RP2D 40 mg QD): 4%
- hyperglycemia, treatment related ≥G3 ([1]; RP2D 40 mg QD): 18%
- liver dysfunction, treatment related ≥G3 ([1]; RP2D 40 mg QD): 12%
- mucosal inflammation, treatment related ≥G3 ([1]; RP2D 40 mg QD): 6%
- pneumonitis, treatment related ≥G3 ([1]; RP2D 40 mg QD): 8%
- rash, treatment related ≥G3 ([1]; RP2D 40 mg QD): 14%
- pneumonitis cases reported on study ([1]; all patients, six severe): 14
- MTD ([1]; continuous 28/28 schedule): not reached
- dose reductions due to diarrhea ([1]; human, in vivo, oral): 2 n
- dose reductions due to mucosal inflammation ([1]; human, in vivo, oral): 2 n
- dose reductions due to pneumonitis ([1]; human, in vivo, oral): 2 n
- rate of severe pneumonitis (grade ≥3) ([1]; in vivo): 8%
- patients with pneumonitis outside the DLT window ([1]; stage 1, including 3 severe cases): 8 patients
- patients with PIK3CA mutations with more than 25% mean decrease in SUVmax ([2]; 40 mg QD): 9/12
- patients with decrease in FDG-PET uptake of >25% ([2]; 40 mg QD (21/32)): 66%
- PIK3CA mutation patients with FDG-PET response ([2]; all dose cohorts (10 out of 14)): 71%
- Ki (mTOR kinase): 0.0173 µM
